Source: paper PMC3969088 (British Journal of Pharmacology, 2014)
One block for each substance: values may come before it. Where no end group is shown, it is not given here.

Legend:
[1] = biological target: AM2 receptor, wild type (HA-CLR with RAMP3) (human) (UniProt Q16602)
[2] = biological target: AM1 receptor, RAMP2 E101A (HA-CLR with FLAG-RAMP2 E101A) (human) (UniProt Q16602)
[3] = biological target: AM2 receptor, RAMP3 W84A (HA-CLR with RAMP3 W84A) (human) (UniProt Q16602)
[4] = biological target: AM2 receptor, RAMP3 W84F (HA-CLR with RAMP3 W84F) (human) (UniProt Q16602)
[5] = biological target: AM1 receptor, CLR L34A (HA-CLR L34A with FLAG-RAMP2) (human) (UniProt Q16602)
[6] = biological target: AM1 receptor, CLR I32A (HA-CLR I32A with FLAG-RAMP2) (human) (UniProt Q16602)
[7] = biological target: AM1 receptor, CLR Q33A (HA-CLR Q33A with FLAG-RAMP2) (human) (UniProt Q16602)
[8] = biological target: AM1 receptor, CLR I52A (HA-CLR I52A with FLAG-RAMP2) (human) (UniProt Q16602)
[9] = biological target: AM1 receptor, CLR M42A (HA-CLR M42A with FLAG-RAMP2) (human) (UniProt Q16602)
[10] = biological target: AM1 receptor, CLR G35A (HA-CLR G35A with FLAG-RAMP2) (human) (UniProt Q16602)
[11] = biological target: AM1 receptor, CLR V36A (HA-CLR V36A with FLAG-RAMP2) (human) (UniProt Q16602)
[12] = biological target: CGRP receptor, CLR I41A (HA-CLR I41A with RAMP1) (UniProt Q16602)
[13] = biological target: CGRP receptor, CLR I32A (HA-CLR I32A with RAMP1) (UniProt Q16602)
[14] = biological target: CGRP receptor, wild type (HA-CLR with RAMP1) (UniProt Q16602)
[15] = biological target: CGRP receptor, CLR T37A (HA-CLR T37A with RAMP1) (UniProt Q16602)
[16] = biological target: CGRP receptor, CLR Q45A (HA-CLR Q45A with RAMP1) (UniProt Q16602)
[17] = biological target: CGRP receptor, CLR G35A (HA-CLR G35A with RAMP1) (UniProt Q16602)
[18] = biological target: CGRP receptor, CLR L34A (HA-CLR L34A with RAMP1) (UniProt Q16602)
[19] = biological target: CGRP receptor, CLR M42A (HA-CLR M42A with RAMP1) (UniProt Q16602)
[20] = biological target: AM2 receptor, CLR L34A (HA-CLR L34A with RAMP3) (human) (UniProt Q16602)
[21] = biological target: AM2 receptor, CLR Q33A (HA-CLR Q33A with RAMP3) (human) (UniProt Q16602)
[22] = biological target: AM2 receptor, CLR V36A (HA-CLR V36A with RAMP3) (human) (UniProt Q16602)
[23] = biological target: AM2 receptor, CLR I52A (HA-CLR I52A with RAMP3) (human) (UniProt Q16602)
[24] = biological target: AM2 receptor, CLR T37A (HA-CLR T37A with RAMP3) (human) (UniProt Q16602)
[25] = biological target: AM2 receptor, CLR M42A (HA-CLR M42A with RAMP3) (human) (UniProt Q16602)
[26] = biological target: AM2 receptor, wild type (HA-CLR with RAMP3) (human) (UniProt Q16602); remark: listed apart in the source
[27] = biological target: AM2 receptor, CLR Q45A (HA-CLR Q45A with RAMP3) (human) (UniProt Q16602)
[28] = biological target: AM2 receptor, CLR I41A (HA-CLR I41A with RAMP3) (human) (UniProt Q16602)
[29] = biological target: AM2 receptor, CLR I32A (HA-CLR I32A with RAMP3) (human) (UniProt Q16602)
[30] = biological target: AM2 receptor, CLR G35A (HA-CLR G35A with RAMP3) (human) (UniProt Q16602)
[31] = tested on: CLR mutants at the AM2 receptor; experiment: specific binding of [125I]-rAM to CLR mutants at the AM2 receptor; design: species or system human; conditions: Cos7, 4°C 1 h
Summary of the method: (§1)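 Cos7 cells transiently cotransfected (PEI, 1 μg DNA/well total) with HA-tagged human CLR mutants plus FLAG-human RAMP2 (AM1) or untagged human RAMP3 (AM2). Cells incubated in DMEM/0.5% BSA with [125I]-rAM ([…], 30 000 cpm/well) at 4°C for 1 h, washed with ice-cold PBS, NaOH-solubilised and gamma-counted. […] Specific binding normalised to the WT mean.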

[32] = tested on: CLR mutants at the AM1 receptor; experiment: specific binding of [125I]-rAM to CLR mutants at the AM1 receptor; design: species or system human; conditions: Cos7, 4°C 1 h
Summary of the method: as §1

pEC50, cAMP production in Cos7 cells; WT control paired with RAMP3 W84A [1]: 9.62
pEC50, cAMP production in Cos7 cells; WT control paired with RAMP3 W84F [1]: 9.63
pEC50, cAMP production in Cos7 cells [2]: 7.39
pEC50, cAMP production in Cos7 cells [3]: 9.02
pEC50, cAMP production in Cos7 cells [4]: 9.38
pEC50, cAMP production in Cos7 cells [5]: 7.64
pEC50, cAMP production in Cos7 cells [6]: 8.24
pEC50, cAMP production in Cos7 cells [7]: 7.89
pEC50, cAMP production in Cos7 cells [8]: 8.11
pEC50, cAMP production in Cos7 cells [9]: 7.86
pEC50, cAMP production in Cos7 cells [10]: 7.92
pEC50, cAMP production in Cos7 cells [11]: 7.89
pEC50, cAMP production in Cos7 cells [12]: 7.23
pEC50, cAMP production in Cos7 cells [13]: 8.52
pEC50, cAMP production in Cos7 cells; WT control paired with CLR G35A [14]: 8.4
pEC50, cAMP production in Cos7 cells; WT control paired with CLR I32A [14]: 8.42
pEC50, cAMP production in Cos7 cells; WT control paired with CLR I41A [14]: 8.31
pEC50, cAMP production in Cos7 cells; WT control paired with CLR L34A [14]: 8.51
pEC50, cAMP production in Cos7 cells; WT control paired with CLR M42A [14]: 8.33
pEC50, cAMP production in Cos7 cells; WT control paired with CLR Q45A [14]: 8.65
pEC50, cAMP production in Cos7 cells; WT control paired with CLR T37A [14]: 8.31
pEC50, cAMP production in Cos7 cells; WT control paired with CLR V36A [14]: 8.42
pEC50, cAMP production in Cos7 cells [15]: 7.47
pEC50, cAMP production in Cos7 cells [16]: 7.97
pEC50, cAMP production in Cos7 cells [17]: 8.04
pEC50, cAMP production in Cos7 cells [18]: 8.44
pEC50, cAMP production in Cos7 cells [19]: 8.27
pEC50, cAMP production in Cos7 cells [20]: 9.13
pEC50, cAMP production in Cos7 cells [21]: 8.56
pEC50, cAMP production in Cos7 cells [22]: 8.62
pEC50, cAMP production in Cos7 cells [23]: 9.12
pEC50, cAMP production in Cos7 cells [24]: 7.7
pEC50, cAMP production in Cos7 cells [25]: 8.61
pEC50, cAMP production in Cos7 cells; WT control paired with CLR G35A [26]: 9.09
pEC50, cAMP production in Cos7 cells; WT control paired with CLR I32A [26]: 9.83
pEC50, cAMP production in Cos7 cells; WT control paired with CLR I41A [26]: 9.32
pEC50, cAMP production in Cos7 cells; WT control paired with CLR I52A [26]: 9.29
pEC50, cAMP production in Cos7 cells; WT control paired with CLR L34A [26]: 9.42
pEC50, cAMP production in Cos7 cells; WT control paired with CLR M42A [26]: 8.82
pEC50, cAMP production in Cos7 cells; WT control paired with CLR Q33A [26]: 8.59
pEC50, cAMP production in Cos7 cells; WT control paired with CLR Q45A [26]: 8.95
pEC50, cAMP production in Cos7 cells; WT control paired with CLR T37A [26]: 9.13
pEC50, cAMP production in Cos7 cells; WT control paired with CLR V36A [26]: 9.09
pEC50, cAMP production in Cos7 cells [27]: 8.94
pEC50, cAMP production in Cos7 cells [28]: 8.47
pEC50, cAMP production in Cos7 cells [29]: 9.47
pEC50, cAMP production in Cos7 cells [30]: 8.78
Substance: Human adrenomedullin 2 (AM2-47) (from UniProt Q7Z4H4 101-148) (peptide)

specific binding of [125I]-rAM ([31]; CLR M42A and Q45A): retained
specific binding of [125I]-rAM ([31]; CLR T37A and I41A): abolished
specific binding of [125I]-rAM ([32]; CLR I52A (printed 152A)): retained binding
specific binding of [125I]-rAM ([32]; CLR M42A and Q45A): abolished
specific binding of [125I]-rAM ([32]; CLR T37A and I41A): abolished
Substance: [^125I]-rAM: rat AM (rAM) iodinated using iodobeads, purified by reverse phase HPLC; radioligand (YRQSMNQGSRSTGCRFGTCTMQKLAHQIYQFTDKDKDGMAPRNKISPQGY; ends and bridges not checked; also: 125I label, residue not given here)
